# Measurements reported in paper PMC7985749 (CNS Drugs, 2021).
# Assays:
# [1] = Plasma pharmacokinetics, single ascending dose; format: in vivo, human; settings: for Tmax / half-life / AUC(0-inf) / AUC(0-t) / Cmax / Vd/F: human, plasma
# [2] = Plasma pharmacokinetics, multiple ascending dose; format: in vivo, human; settings: for Tmax / AUC(0-t) / Cmax / half-life: human, plasma, oral; for AUC(0-t) / Cmax / half-life: mean (CV %); for half-life: t½, 5 days
# [3] = CSF pharmacokinetics substudy; format: in vivo, human; settings: for Kp at 2 h / Kp at 6 h / Kp at 12 h / concentration at 2 h / concentration at 6 h / concentration at 12 h: male, human, oral; for Kp at 2 h / Kp at 6 h / Kp at 12 h: CSF / unbound plasma
# Method in brief: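 Open-label cohorts of healthy volunteers got a single oral dose of 2 or 4 mg. CSF and plasma were sampled predose and at preset timepoints, n = 3 subjects per timepoint. Levels were measured by GLP-validated LC-MS/MS: ethyl acetate liquid–liquid extraction, C18 column, positive ESI, deuterated internal standard. LLOQ was 50 pg/mL (CSF) and 10 pg/mL (plasma). Unbound plasma concentration was total corrected by an in vitro dialysis fraction unbound.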
# [4] = Adverse events / TEAEs, older adult; format: in vivo, human
# [5] = tested on: platelet levels; assay: Platelet levels; format: in vivo, human
# Method in brief: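 Young volunteers took the test compound or placebo orally once daily for 5 days, 0.2–4 mg/day; older adults took 2.5 mg/day. Platelets were counted in hematology safety blood samples at preset timepoints through 264 h and at follow-up, as % change from baseline. The MID limit included >50% platelet drop or grade ≥1 thrombocytopenia in >50% of active, not placebo, subjects. EC50 and EC80 came from a nonlinear exposure–response fit.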
# [6] = target: KDM1A (Homo sapiens, UniProt O60341); assay: Chemoprobe-based KDM1A target engagement in PBMCs; format: in vivo
# [7] = 28-day GLP toxicology study in rats; settings: rat, in vivo, oral
# [8] = Neuropsychological assessments; format: in vivo, human; settings: SAD, MAD, or CSF cohorts
# Method in brief: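 Tests were VAS, LSEQ, WCST and Sternberg, run within the neurological evaluation. The trial was single-centre, randomized, double-blind and placebo-controlled in healthy volunteers. Dosing was oral: single doses of 0.2–4 mg (young males), 5 daily doses of 0.2–4 mg/day (young males and females), or 2.5 mg/day for 5 days (older adults). Assessments followed the scheduled timepoints.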
# [9] = Safety and tolerability, all study stages; format: in vivo, human
# [10] = Elderly cohort, active treatment, 5 days, n = 3
smiles,measurement,setting,value
Nc1nnc(CN[C@@H]2C[C@H]2c2ccc(OCc3ccccc3)cc2)o1 [vafidemstat],"Variability, overall coefficient of variation","[1]; SAD and MAD cohorts, plasma PK",≤ 30%
same,Tmax,"[1]; both, oral",0.5 to 2 h
same,half-life,"[1]; both, oral",20 to 30 h
same,AUC(0-inf),"[1]; male, po, 0.2 mg",30.9 ng·h/mL
same,AUC(0-t),"[1]; male, po, 0.2 mg",28 ng·h/mL
same,Cmax,"[1]; male, po, 0.2 mg",1.11 ng/mL
same,Tmax,"[1]; male, po, 0.2 mg",2.75 h
same,Vd/F,"[1]; male, po, 0.2 mg",260 L
same,half-life,"[1]; male, po, 0.2 mg",28 h
same,AUC(0-inf),"[1]; male, po, 0.6 mg",90.7 ng·h/mL
same,AUC(0-t),"[1]; male, po, 0.6 mg",83.3 ng·h/mL
same,Cmax,"[1]; male, po, 0.6 mg",3.21 ng/mL
same,Tmax,"[1]; male, po, 0.6 mg",1.83 h
same,Vd/F,"[1]; male, po, 0.6 mg",256 L
same,half-life,"[1]; male, po, 0.6 mg",27 h
same,AUC(0-inf),"[1]; male, po, 1.5 mg",428 ng·h/mL
same,AUC(0-t),"[1]; male, po, 1.5 mg",297 ng·h/mL
same,Cmax,"[1]; male, po, 1.5 mg",11.9 ng/mL
same,Tmax,"[1]; male, po, 1.5 mg",0.92 h
same,Vd/F,"[1]; male, po, 1.5 mg",213 L
same,half-life,"[1]; male, po, 1.5 mg",41 h
same,AUC(0-inf),"[1]; male, po, 2.5 mg",438 ng·h/mL
same,AUC(0-t),"[1]; male, po, 2.5 mg",402 ng·h/mL
same,Cmax,"[1]; male, po, 2.5 mg",18.8 ng/mL
same,Tmax,"[1]; male, po, 2.5 mg",1.58 h
same,Vd/F,"[1]; male, po, 2.5 mg",203 L
same,half-life,"[1]; male, po, 2.5 mg",25 h
same,AUC(0-inf),"[1]; male, po, 4 mg",568 ng·h/mL
same,AUC(0-t),"[1]; male, po, 4 mg",550 ng·h/mL
same,Cmax,"[1]; male, po, 4 mg",38 ng/mL
same,Tmax,"[1]; male, po, 4 mg",1.71 h
same,Vd/F,"[1]; male, po, 4 mg",204 L
same,half-life,"[1]; male, po, 4 mg",20 h
same,"Pharmacokinetic profiles, young versus older adult populations",[2]; 2.5 mg/day,did not differ significantly
same,Tmax,"[2]; both, 0.2 mg/day",5.1 h
same,AUC(0-t),"[2]; both, 0.2 mg/day, AUC0–t (D1), MAD 0.2 mg/day, day 1, young",18.7 ng·h/mL
same,AUC(0-t),"[2]; both, 0.2 mg/day, AUC0–t,ss (D5), MAD 0.2 mg/day, day 5, young",37.7 ng·h/mL
same,Cmax,"[2]; both, 0.2 mg/day, Cmax (D1), MAD 0.2 mg/day, day 1, young",1.28 ng/mL
same,Cmax,"[2]; both, 0.2 mg/day, Cmax,ss (D5), MAD 0.2 mg/day, day 5, young",2.32 ng/mL
same,half-life,"[2]; both, 0.2 mg/day, MAD 0.2 mg/day, young",22 h
same,Tmax,"[2]; both, 0.6 mg/day",2.25 h
same,AUC(0-t),"[2]; both, 0.6 mg/day, AUC0–t (D1), MAD 0.6 mg/day, day 1, young",50.6 ng·h/mL
same,AUC(0-t),"[2]; both, 0.6 mg/day, AUC0–t,ss (D5), MAD 0.6 mg/day, day 5, young",114 ng·h/mL
same,Cmax,"[2]; both, 0.6 mg/day, Cmax (D1), MAD 0.6 mg/day, day 1, young",3.69 ng/mL
same,Cmax,"[2]; both, 0.6 mg/day, Cmax,ss (D5), MAD 0.6 mg/day, day 5, young",7.65 ng/mL
same,half-life,"[2]; both, 0.6 mg/day, MAD 0.6 mg/day, young",22 h
same,Tmax,"[2]; both, 1 mg/day",1.83 h
same,Tmax,"[2]; both, 1.5 mg/day",1.17 h
same,AUC(0-t),"[2]; both, 1.5 mg/day, AUC0–t (D1), MAD 1.5 mg/day, day 1, young",138 ng·h/mL
same,AUC(0-t),"[2]; both, 1.5 mg/day, AUC0–t,ss (D5), MAD 1.5 mg/day, day 5, young",299 ng·h/mL
same,Cmax,"[2]; both, 1.5 mg/day, Cmax (D1), MAD 1.5 mg/day, day 1, young",11.3 ng/mL
same,Cmax,"[2]; both, 1.5 mg/day, Cmax,ss (D5), MAD 1.5 mg/day, day 5, young",23.6 ng/mL
same,half-life,"[2]; both, 1.5 mg/day, MAD 1.5 mg/day, young",22 h
same,Tmax,"[2]; both, 2.5 mg/day",2.17 h
same,AUC(0-t),"[2]; both, 2.5 mg/day, AUC0–t (D1), MAD 2.5 mg/day, day 1, young",292 ng·h/mL
same,AUC(0-t),"[2]; both, 2.5 mg/day, AUC0–t,ss (D5), MAD 2.5 mg/day, day 5, young",634 ng·h/mL
same,AUC(0-t),"[2]; both, 2.5 mg/day, AUC0–t,ss (D5), MAD older adult 2.5 mg/day, day 5",442 ng·h/mL
same,Cmax,"[2]; both, 2.5 mg/day, Cmax (D1), MAD 2.5 mg/day, day 1, young",26.6 ng/mL
same,Cmax,"[2]; both, 2.5 mg/day, Cmax,ss (D5), MAD 2.5 mg/day, day 5, young",49.9 ng/mL
same,half-life,"[2]; both, 2.5 mg/day, MAD 2.5 mg/day, young",22 h
same,half-life,"[2]; both, 2.5 mg/day, MAD older adult 2.5 mg/day",23 h
same,Tmax,"[2]; both, 4 mg/day",1.33 h
same,AUC(0-t),"[2]; both, 4 mg/day, AUC0–t (D1), MAD 4.0 mg/day, day 1, young",564 ng·h/mL
same,AUC(0-t),"[2]; both, 4 mg/day, AUC0–t,ss (D5), MAD 4.0 mg/day, day 5, young",994 ng·h/mL
same,Cmax,"[2]; both, 4 mg/day, Cmax (D1), MAD 4.0 mg/day, day 1, young",56 ng/mL
same,Cmax,"[2]; both, 4 mg/day, Cmax,ss (D5), MAD 4.0 mg/day, day 5, young",110 ng/mL
same,half-life,"[2]; both, 4 mg/day, MAD 4.0 mg/day, young",20 h
same,Tmax,[2]; 2.5 mg/day,2.33 h
same,AUC(0-t),"[2]; 2.5 mg/day, AUC0–t (D1), MAD older adult 2.5 mg/day, day 1",258 ng·h/mL
same,Cmax,"[2]; 2.5 mg/day, Cmax (D1), MAD older adult 2.5 mg/day, day 1",24.3 ng/mL
same,Cmax,"[2]; 2.5 mg/day, Cmax,ss (D5), MAD older adult 2.5 mg/day, day 5",41 ng/mL
same,Blood–brain barrier crossing,"[3]; CSF cohort, quantifiable CSF concentrations from 2 h post-dose",shown to cross the human blood–brain barrier
same,Kp at 2 h,[3]; 2 mg,0.78
same,Kp at 6 h,[3]; 2 mg,0.74
same,Kp at 12 h,[3]; 2 mg,0.92
same,Kp at 2 h,[3]; 4 mg,0.69
same,Kp at 6 h,[3]; 4 mg,0.83
same,Kp at 12 h,[3]; 4 mg,0.91
same,concentration at 2 h,"[3]; CSF, 2 mg",0.239 ng/mL
same,concentration at 6 h,"[3]; CSF, 2 mg",0.181 ng/mL
same,concentration at 12 h,"[3]; CSF, 2 mg",0.17 ng/mL
same,concentration at 2 h,"[3]; CSF, 4 mg",0.387 ng/mL
same,concentration at 6 h,"[3]; CSF, 4 mg",0.734 ng/mL
same,concentration at 12 h,"[3]; CSF, 4 mg",0.55 ng/mL
same,concentration at 2 h,"[3]; plasma (unbound), 2 mg",0.316 ng/mL
same,concentration at 6 h,"[3]; plasma (unbound), 2 mg",0.248 ng/mL
same,concentration at 12 h,"[3]; plasma (unbound), 2 mg",0.186 ng/mL
same,concentration at 2 h,"[3]; plasma (unbound), 4 mg",0.59 ng/mL
same,concentration at 6 h,"[3]; plasma (unbound), 4 mg",0.871 ng/mL
same,concentration at 12 h,"[3]; plasma (unbound), 4 mg",0.609 ng/mL
same,Number of TEAEs (% of total TEAEs): Asthenia,[4]; [10],1 (4.8) n (%)
same,Number of TEAEs (% of total TEAEs): Blunted effect,[4]; [10],1 (4.8) n (%)
same,Number of TEAEs (% of total TEAEs): Feeling cold,[4]; [10],1 (4.8) n (%)
same,Number of TEAEs (% of total TEAEs): Gait disturbance,[4]; [10],1 (4.8) n (%)
same,Number of TEAEs (% of total TEAEs): Headache,[4]; [10],3 (14.3) n (%)
same,Number of TEAEs (% of total TEAEs): Musculoskeletal stiffness,[4]; [10],1 (4.8) n (%)
same,Number of TEAEs (% of total TEAEs): Palpitations,[4]; [10],1 (4.8) n (%)
same,Number of TEAEs (% of total TEAEs): Total,[4]; [10],10 (47.6) n (%)
same,Number of TEAEs (% of total TEAEs): Vertigo,[4]; [10],1 (4.8) n (%)
same,Number of treatment-related TEAEs,"[4]; MAD stage in older adult volunteers, with vafidemstat",10
same,Maximum tolerated dose,"[5]; MAD, 5 days",2.5 mg/day
same,Minimum intolerable dose (MID) as defined per protocol,"[5]; MAD, 5 days",4 mg/day
same,Platelet levels,[5]; any SAD dose level or up to MAD dose III (1.0 mg/day),no variations
same,Platelet level drops from baseline versus exposure,"[5]; at Cmax,ss of ~ 100 ng/mL and AUCss of ~ 1000 ng·h/mL",~ 50%
same,Maximum KDM1A TE values,"[6]; MAD, at 108 h after first dose (12 h after last dose), PBMCs",up to 90%
same,KDM1A binding in PBMCs,[6]; SAD and MAD,dose-dependent manner
same,Maximum KDM1A TE,"[6]; SAD cohorts, 4 mg, at 12 h, PBMCs",around 80%
same,KDM1A TE peak versus plasma exposure,"[6]; at Cmax,ss of ~ 30 ng/mL and AUCss of ~ 500 ng·h/mL",~ 90%
same,KDM1A TE,"[6]; older adult population, evaluable sample from a single individual",85.6%
same,NOAEL at 28 days,[7],0.2 mg/kg
same,Sleeping or awakening patterns (LSEQ),[8],did not disrupt sleeping or awakening patterns
same,Somnolence and potential for abuse (VAS),[8],did not provoke somnolence or reveal a potential for abuse
same,WCST or Sternberg test,[8]; any dose level or parameter,No significant differences
same,Serious adverse events (SAEs),[9]; during the study,No SAEs
same,"Changes over time in hematological, biochemical, urinalysis parameters, vital signs, ECG values",[9]; planned SAD or MAD (including older adult) cohorts,No significant changes
same,Number of AEs reported by subjects receiving vafidemstat,"[9]; three study stages (SAD, MAD, older adult), 120 AEs in total",90
same,Number of TEAEs possibly or probably related to the study drug,"[9]; volunteers treated with vafidemstat, three study stages, 108 TEAEs in total",79
